Bioassay records as filed in PubChem.
PfHsp90 yeast 2 = growth inhibition of PfHsp90-expressing yeast, primary screen, antimalarial PfHsp90 inhibitor project, S. cerevisiae, BacTiter-Glo luminescence, single point, set 2; BacTiter-Glo ATP, 48 h; yeast lacking PDR1 and PDR3 efflux regulators; inhibition, % at 9.4 µM; AID 504621, 2011; 310,000 compounds, 0.32% hits;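 active = every replicate shows inhibition above about 80%, whatever the replicate mean, limit read from the data; inconclusive = mean inhibition reaches the set limit but some replicate falls short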
Ecoli rRNA inh = reduced GFP signal of wild-type E. coli, primary screen, bacterial rRNA inhibitor project, GFP/RFP fluorescence, OD600, single point. GFP signal change (wild-type ribosome), % (no concentration beside the values). E. coli WT GFP vs humanized-ribosome RFP mutants, 24 h; active compounds read low; DMSO median 0, no signal -100. 350,000 compounds, 1.6% hits;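 active = significant combined selectivity score with lowered wild-type GFP, culture density cut under 30%, mutant RFP and density less affected; inactive = any of these conditions unmet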
MLL AF4-AF9 inh = inhibitors of AF4 peptide binding to AF9, primary screen, biochemical, AlphaScreen, biotin-AF4 peptide, FLAG-AF9, single point | Protein AF-9 (Homo sapiens), P42568 | inhibition, % at 10 µM | 350,000 compounds, 0.47% hits;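 active = every replicate reaching a set inhibition limit, whatever the replicate mean, cut at about 25% in these data; inconclusive = mean inhibition reaches that limit but some replicates miss it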
Target sequence (P42568 whole entry, looked up): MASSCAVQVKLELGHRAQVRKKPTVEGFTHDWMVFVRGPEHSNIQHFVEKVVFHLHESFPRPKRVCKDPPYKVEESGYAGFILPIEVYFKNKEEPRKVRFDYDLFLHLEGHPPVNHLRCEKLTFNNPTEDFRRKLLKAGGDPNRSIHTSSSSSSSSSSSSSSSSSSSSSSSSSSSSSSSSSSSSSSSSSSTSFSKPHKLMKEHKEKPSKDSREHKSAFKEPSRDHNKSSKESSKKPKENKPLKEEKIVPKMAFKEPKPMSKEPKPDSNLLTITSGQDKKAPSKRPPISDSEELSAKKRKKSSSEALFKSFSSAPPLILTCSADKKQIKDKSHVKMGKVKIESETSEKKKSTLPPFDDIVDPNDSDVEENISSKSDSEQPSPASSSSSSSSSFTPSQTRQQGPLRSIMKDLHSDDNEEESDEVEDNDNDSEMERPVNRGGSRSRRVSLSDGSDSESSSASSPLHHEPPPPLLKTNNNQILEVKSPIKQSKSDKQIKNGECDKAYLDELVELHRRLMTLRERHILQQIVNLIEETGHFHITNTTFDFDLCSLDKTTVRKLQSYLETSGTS
DENV2 CPE rescue = inhibitors of DENV2 cytopathic effect, primary screen, cell-based, plate reader, single concentration; CPE inhibition, % at 9.99 µM; 350,000 compounds, 1.7% hits; DENV2-infected cells, cytopathic effect rescue; in the data active = CPE inhibition above about 20%, passing the limit was not always enough; inconclusive = no clear call, values can overlap the other calls; tested in BHK-21 cells
Cneo AK release = Cryptococcus neoformans cell lysis inducers, primary screen, AK release luminescence, single concentration; AID 651654, 2012; C. neoformans lysis, adenylate kinase release luminescence, 4 h; normalised: neutral wells 0, clomiphene wells 100; 360,000 compounds, 0.2% hits; lysis activity, % at 15 µM;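 active = mean lysis activity across replicates of at least 80%, whatever share of replicates individually reach that level; inactive = mean lysis activity below 80%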
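Assay system: Cryptococcus neoformans yeast cells / Dosing: single-point compound dose / Timing: 4 h at 37 °C static, read 1 h later / Measured by: luminescence of released adenylate kinase using an AK detection reagent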
S100A4 MyoIIA = inhibitors of S100A4-myosin IIA peptide binding, primary screen, biochemical, fluorescence polarization, TAMRA-MyoIIA peptide | inhibition, % at 10.7 µM | 360,000 compounds, 0.14% hits;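 active = mean inhibition of at least 70% across replicates, with every replicate also reaching that level; inconclusive = mean inhibition reaches 70% but some replicates fall short; inactive = mean inhibition below 70%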
Target sequence (P26447 whole entry, looked up): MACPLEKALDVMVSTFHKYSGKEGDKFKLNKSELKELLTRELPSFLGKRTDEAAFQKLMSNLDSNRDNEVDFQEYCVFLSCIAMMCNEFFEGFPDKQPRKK
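System – human S100A4 monomer protein, biochemical binding assay · Buffer or medium – Calcium-containing HEPES buffer, pH 7.2 · Timing – 5 min between mix addition and reading · Also added – TAMRA-labelled myosin IIA heavy-chain peptide probe, 5 nM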
Of the large screens only hits and unclear results are named; the others gave an inactive call; ! = not confirmed by another sample. Shown are actives, neighbours in structure and some others; about 3.2% of the full set was active somewhere.

C[C@H]1CN([C@@H](C)CO)C(=O)c2cccc(NS(=O)(=O)c3cccs3)c2O[C@H]1CN(C)Cc1ccncc1	none (no result: PfHsp90 yeast 2)
O=C(Nc1ccc2c(c1)[C@H]1C[C@@H](CC(=O)N3CCCCC3)O[C@@H](CO)[C@H]1O2)NC1CCCC1	none (no result: PfHsp90 yeast 2)
O=C(C[C@@H]1C=C[C@H](NC(=O)c2ccccc2)[C@@H](CO)O1)NCc1ccc(Oc2ccccc2)cc1	none (no result: PfHsp90 yeast 2)
CCCN1[C@H](C(=O)NCC(F)(F)F)[C@@H](CO)[C@@H]2Cn3c(ccc(-c4ccccc4)c3=O)[C@@H]21	DENV2 CPE rescue 92.3 (no result: PfHsp90 yeast 2)
Cc1noc(C)c1S(=O)(=O)Nc1ccc2c(c1)C(=O)N([C@H](C)CO)C[C@@H](C)[C@H](CN(C)Cc1ccc3c(c1)OCO3)OCCCC[C@H](C)O2	none (no result: PfHsp90 yeast 2)
O=C([C@H]1[C@H](CO)[C@H]2Cn3c(cccc3=O)[C@@H]1N2Cc1cccc(Cl)c1)N1CCOCC1	Cneo AK release 90 (no result: PfHsp90 yeast 2)
CCN1CCN(c2ncnc3c2cnn3-c2ccccc2)CC1	none
COc1ccc(CN(C)C[C@@H]2OCCCC[C@@H](C)Oc3ccc(NC(=O)NC4CCCCC4)cc3C(=O)N([C@@H](C)CO)C[C@H]2C)cc1	none (no result: PfHsp90 yeast 2)
C[C@H](CO)N1C[C@H](C)[C@@H](CN(C)C(=O)Nc2cccc3ccccc23)Oc2ccc(NS(=O)(=O)c3cn(C)cn3)cc2C1=O	none (no result: PfHsp90 yeast 2)
NC(c1csc(NC(=O)Nc2ccccc2)n1)C1CCCCC1 (configuration not stated)	none (no result: PfHsp90 yeast 2)
O=[N+]([O-])c1cc([N+](=O)[O-])c(Oc2cc(F)cc(F)c2)cc1NN1CCCCC1	DENV2 CPE rescue 25
Cc1nn(C)cc1NC(=O)C[C@H]1CC[C@H]2[C@@H](COc3ccc(NC(=O)C(C)C)cc3C(=O)N2C)O1	none (no result: PfHsp90 yeast 2, MLL AF4-AF9 inh, S100A4 MyoIIA)
CN(CC(=O)Nc1cccc(F)c1)C(=O)CNS(=O)(=O)c1ccc(N(C)C)c([N+](=O)[O-])c1	DENV2 CPE rescue 89 (no result: PfHsp90 yeast 2, Cneo AK release)
C[C@@H]1CN([C@@H](C)CO)C(=O)c2cc(-c3cccc(F)c3)cnc2O[C@H]1CN(C)Cc1ccccc1	none (no result: PfHsp90 yeast 2)
CCn1c(/C=C\c2ccccc2C)nc2ccccc2c1=O	MLL AF4-AF9 inh 31
CCOC(=O)c1cc([N+](=O)[O-])sc1NC(=O)c1ccc(S(=O)(=O)N2CC3(C)CC2CC(C)(C)C3)cc1 (configuration not stated)	DENV2 CPE rescue 30 (no result: Cneo AK release)
COc1ccccc1CNC(=O)C[C@@H]1C[C@@H]2c3cc(NC(=O)Nc4ccc(C(F)(F)F)cc4)ccc3O[C@@H]2[C@H](CO)O1	none (no result: PfHsp90 yeast 2)
CCOc1ccc2oc(C(=O)NCC3CCCO3)c(C)c2c1 (configuration not stated)	DENV2 CPE rescue 64
CC(=O)N1[C@H](CNC(=O)C2CC2)[C@H](c2ccc(-c3cccc(F)c3)cc2)[C@@H]1CO	DENV2 CPE rescue 28 (no result: PfHsp90 yeast 2)
COc1ccc2c3c([nH]c2c1)[C@H](CO)N(S(C)(=O)=O)CC31CCN(CC2CCCC2)CC1	DENV2 CPE rescue 28 (no result: PfHsp90 yeast 2, Cneo AK release)
COc1ccc(NC(=O)Nc2ccc3c(c2)C(=O)N([C@H](C)CO)C[C@H](C)[C@H](CN(C)C(=O)Cc2ccccc2)OCCCC[C@H](C)O3)cc1	Cneo AK release 101.1 (no result: PfHsp90 yeast 2)
O=C(c1ccc(NC2=NC3CS(=O)(=O)CC3S2)cc1)N1CCN(c2ccccc2F)CC1 (configuration not stated)	MLL AF4-AF9 inh 48
C[C@H]1CN([C@@H](C)CO)C(=O)c2ccccc2-c2ccccc2CO[C@H]1CN(C)C(=O)c1cc(Cl)cc(Cl)c1	none (no result: PfHsp90 yeast 2, Cneo AK release)
CC(C)CC#Cc1cnc2c(c1)C(=O)N([C@H](C)CO)C[C@H](C)[C@@H](CN(C)C(=O)c1ccc(F)cc1)O2	none (no result: PfHsp90 yeast 2)
CC(=O)N(C)C[C@H]1[C@@H](c2ccc(-c3cccc(F)c3)cc2)[C@@H](CO)N1C(C)=O	none (no result: PfHsp90 yeast 2, Cneo AK release)
COc1cc(CCCN2C(=S)NC[C@@H]2c2ccccc2)cc(OC)c1OC	DENV2 CPE rescue 25
COc1cccc(C(=O)Nc2cccc(-c3nc4ncccc4o3)c2C)c1	none (no result: Ecoli rRNA inh, MLL AF4-AF9 inh, DENV2 CPE rescue, S100A4 MyoIIA)
C[C@@H]1CN([C@H](C)CO)C(=O)c2cc(NC(=O)NC3CCCCC3)ccc2O[C@H]1CN(C)C	none (no result: PfHsp90 yeast 2)
O=C(NC[C@H]1[C@@H](c2ccccc2)[C@H](CO)N1CC1CCCC1)c1cccnc1	none (no result: PfHsp90 yeast 2, MLL AF4-AF9 inh, S100A4 MyoIIA)
CCCCC(CC)C(=O)Nc1cc(C(=O)NCc2ccc(C)cc2)ccc1N1CCC2(CC1)CC(c1ccccc1)=NO2 (configuration not stated)	none
COc1ccc(CN(C(=O)c2ccc(C)cc2)c2cccc(N)c2)cc1	DENV2 CPE rescue 38
C[C@@H]1CN([C@@H](C)CO)C(=O)c2cc(NS(=O)(=O)c3ccccc3)ccc2O[C@@H]1CN(C)C(=O)Nc1ccc2c(c1)OCO2	DENV2 CPE rescue 49 (no result: PfHsp90 yeast 2)
COc1ccc(NC(=O)Nc2ccc3c(c2)C(=O)N([C@@H](C)CO)C[C@@H](C)[C@H](CN(C)C(=O)Cc2ccccc2)OCCCC[C@H](C)O3)cc1	Cneo AK release 114.8 (no result: PfHsp90 yeast 2)
C[C@H](CO)N1C[C@H](C)[C@@H](CN(C)C(=O)C2CCC2)Oc2ncc(C#CC(C)(C)O)cc2C1=O	DENV2 CPE rescue 23 (no result: PfHsp90 yeast 2)
COc1ccc(S(=O)(=O)N(C)C[C@H]2Oc3ccc(NS(C)(=O)=O)cc3CC(=O)N([C@H](C)CO)C[C@@H]2C)cc1	none (no result: PfHsp90 yeast 2)
CN(C)C(=O)C[C@H]1C[C@H]2c3cc(NC(=O)C4CCC4)ccc3O[C@H]2[C@H](CO)O1	none (no result: PfHsp90 yeast 2)
COc1ccccc1CCNC(=O)Nc1cccc([N+](=O)[O-])c1	Ecoli rRNA inh -20 (no result: DENV2 CPE rescue, Cneo AK release)
Cc1cc(NC(=O)COC(=O)c2ccccc2NCCO)no1	none
Cc1nc2ccccc2n2c(-c3ccccc3)c3c(=O)n(C)c(=O)n(C)c3c12	Ecoli rRNA inh -34 (no result: MLL AF4-AF9 inh, DENV2 CPE rescue)
CCNC(=O)C[C@@H]1CC[C@H]2[C@H](COc3ccc(NC(=O)c4cccs4)cc3C(=O)N2C)O1	none (no result: PfHsp90 yeast 2)
Cc1ccc(NCc2nnc(SCC(=O)c3ccc4c(c3)OCCO4)o2)c(C)c1	Ecoli rRNA inh -36
Oc1c(Cl)cc(Cl)cc1/C=N/NC(=S)NC1CC2C=CC1C2 (configuration not stated)	Ecoli rRNA inh -31
CSc1ccccc1NC(=O)CN(C)CC(=O)c1c(C)[nH]c2ccccc12	Ecoli rRNA inh -21 (no result: PfHsp90 yeast 2)
O=C(c1ccc(N2CCN(C(=O)c3ccccc3)CC2)cc1)c1cccc(F)c1	DENV2 CPE rescue 65
C[C@H]1CCCCO[C@@H](CN(C)S(=O)(=O)c2cn(C)cn2)[C@@H](C)CN([C@@H](C)CO)C(=O)c2cc(NS(=O)(=O)c3ccc(Cl)cc3)ccc2O1	DENV2 CPE rescue 47 (no result: PfHsp90 yeast 2)
C[C@@H]1CCCCO[C@@H](CN(C)Cc2ccncc2)[C@H](C)CN([C@H](C)CO)C(=O)c2cc(NC(=O)Nc3ccccc3)ccc2O1	none (no result: PfHsp90 yeast 2)
